Laboratory results reported in ChEMBL document CHEMBL1143300, “Synthesis and activity evaluation of benzoylurea derivatives as potential antiproliferative agents” (Bioorg Med Chem Lett, 2009).
Values belong to the compound of their own block, whether it stands above or below them. Activity calls are given as the source filed them. The calls are words filed in the database; no cut-off is given here.

Assays:
Format in all cases: functional, cell-based
[1] = system: CCRF-CEM; assay: Antiproliferative activity against human CEM cells after 72 hrs by MTT assay
How it was run: (§1)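 MTT read-out of tumour cell proliferation after 72 h of drug exposure. IC50 is the drug concentration giving 50% inhibition of proliferation. Each experiment was repeated three times under identical conditions.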

[2] = system: SMMC-7721; assay: Antiproliferative activity against human SMMC7721 cells after 72 hrs by MTT assay; details: SMMC-7721, 72 h; how it was run: as §1
[3] = system: Bel-7402; assay: Antiproliferative activity against human Bel7402 cells after 72 hrs by MTT assay; details: Bel-7402, 72 h; how it was run: as §1
[4] = system: CCRF-CEM; assay: Effect on apoptosis-mediated morphological changes in human CEM cells at 3.2 uM after 12 hrs by Giemsa staining
How it was run: (§2)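 After 12 h of drug incubation, CEM cells were spun onto slides by cytospin, air-dried, fixed with methanol and Giemsa-stained. Morphology was examined at 400× magnification.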

[5] = system: HepG2; assay: Antiproliferative activity against human HepG2 cells after 72 hrs by MTT assay; details: HepG2, 72 h; how it was run: as §1
[6] = system: CCRF-CEM; assay: Effect on necrosis-mediated morphological changes in human CEM cells assessed as destruction of cytoplasm and nucleic membrane at IC75 after 12 hrs by Giemsa staining; how it was run: as §2
[7] = system: CCRF-CEM; assay: Effect on necrosis-mediated morphological changes in human CEM cells assessed as destruction of cytoplasm and nucleic membrane at 0.69 uM after 12 hrs by Giemsa staining; how it was run: as §2
[8] = system: CCRF-CEM; assay: Cell cycle arrest in human CEM cells assessed as accumulation at G2/M phase at 0.69 uM after 12 hrs by flow cytometry
How it was run: (§3)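 CEM cells were left untreated or drug-exposed for 12 h at 37 °C, then collected, fixed in methanol and DNA-stained with a fluorescent dye. Cell-cycle distribution was read by flow cytometry using a conventional cell cycle protocol, with untreated cells as reference.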

[9] = system: CCRF-CEM; assay: Cell cycle arrest in human CEM cells assessed as accumulation at G2/M phase at 3.2 uM after 12 hrs by flow cytometry; details: 0.1 uM, in the assay text read “0.1 uM” for “3.2 uM”; how it was run: as §3
[10] = system: CCRF-CEM; assay: Cell cycle arrest in human CEM cells assessed as accumulation at G2/M phase at 0.1 uM after 12 hrs by flow cytometry; how it was run: as §3

- IC50 [1]: 3160 nM
Structure (SMILES): CNC(=O)NC(=O)c1cccc(NC(=O)CBr)c1

- IC50 [2]: 9260 nM
- IC50 [3]: 1120 nM
- IC50 [5]: 1200 nM
Structure (SMILES): CC(Br)C(=O)Nc1cccc(C(=O)NC(N)=O)c1 (configuration not stated)
- Activity [4]: Active

- IC50 [1]: 9100 nM
Structure (SMILES): CNC(=O)NC(=O)c1cccc(NC(=O)CCl)c1

- IC50 [1]: > 20000 nM
Structure (SMILES): CC(Br)C(=O)Nc1cccc(C(=O)NC(=O)Nc2ccccc2)c1 (configuration not stated)

- IC50 [1]: > 20000 nM
Structure (SMILES): CC(Br)C(=O)Nc1cccc(CC(=O)NC(N)=O)c1 (configuration not stated)

- IC50 [2]: 930 nM
- IC50 [3]: 1200 nM
- IC50 [1]: 700 nM
- IC50 [5]: 900 nM
Structure (SMILES): O=C(CBr)Nc1cccc(C(=O)NC(=O)Nc2ccccn2)c1
- Activity [6]: Active

- IC50 [1]: 12100 nM
Structure (SMILES): CC(Br)C(=O)Nc1cccc(C(=O)NC(=O)Nc2ccc3c(c2)OCO3)c1 (configuration not stated)

- IC50 [1]: 1500 nM
Structure (SMILES): O=C(CBr)Nc1cccc(C(=O)NC(=O)Nc2ccc3c(c2)OCO3)c1

- IC50 [1]: > 20000 nM
Structure (SMILES): CNC(=O)NC(=O)c1cccc(NC(=O)C(C)Cl)c1 (configuration not stated)

- IC50 [1]: 12600 nM
Structure (SMILES): NC(=O)NC(=O)Cc1cccc(NC(=O)CCl)c1

- IC50 [2]: 670 nM
- IC50 [3]: 1400 nM
- IC50 [1]: 330 nM
- IC50 [5]: 820 nM
Structure (SMILES): COc1cc(NC(=O)NC(=O)c2cccc(NC(=O)CBr)c2)cc(OC)c1OC
- Activity [7]: Active
- Activity [8]: inactive

- IC50 [1]: 6230 nM
Structure (SMILES): CC(Br)C(=O)Nc1cccc(C(=O)NC(=O)Nc2ccccn2)c1 (configuration not stated)

- IC50 [2]: 52200 nM
- IC50 [3]: 40 nM
Structure (SMILES): CC[C@]1(O)C[C@H]2CN(CCc3c([nH]c4ccccc34)[C@@](C(=O)OC)(c3cc4c(cc3OC)N(C=O)[C@H]3[C@@](O)(C(=O)OC)[C@H](OC(C)=O)[C@]5(CC)C=CCN6CC[C@]43[C@@H]65)C2)C1 [VINCRISTINE]
- Activity [9]: Active
- Activity [10]: Active

- IC50 [1]: 9320 nM
Structure (SMILES): CNC(=O)NC(=O)c1cccc(NC(=O)C(C)Br)c1 (configuration not stated)

- IC50 [1]: 1330 nM
Structure (SMILES): COc1cc(NC(=O)NC(=O)c2cccc(NC(=O)C(C)Br)c2)cc(OC)c1OC (configuration not stated)

- IC50 [1]: 5010 nM
Structure (SMILES): O=C(CBr)Nc1cccc(C(=O)NC(=O)Nc2ccccc2)c1

- IC50 [1]: 1380 nM
Structure (SMILES): NC(=O)NC(=O)/C=C/c1cccc(NC(=O)CBr)c1
